Consider twelve compounds from ChEMBL document CHEMBL1122670, “Synthesis of previously inaccessible quinazolines and 1,4-benzodiazepines as potential anticonvulsants” (J Med Chem, 1984).

Active and inactive are the calls of the source. Some results are limits rather than exact numbers.

The ED50 is the dose at which the effect has come halfway, by size or by number of responders. For orientation: TD50 means the dose at which the toxic effect under study appears in half of the subjects. A higher TD50 goes with harm only at a large dose.

The test system of data set [1] is Mus musculus. Description: Evaluated for seizure threshold test at a dose 300 mg/kg &MST is the metrazole seizure threshold to persistent clonus; NA - Inactive. More on the design: dose 300 mg/kg. The format is functional, organism-based. In short, it runs like this:
(§1)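 0.5% pentylenetetrazol (with 0.9% NaCl and 0.001% heparin) was infused into a lateral tail vein at 6.31 μL/s. Time to 3 s of persistent clonus (MST) or hindlimb tonic flexion (MMT) was converted to mg/kg infused. Tested at 0.5 h (some at 4 h or 1 h). Results are % change from controls, by Student's t test.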

Data set [2] relates to Mus musculus. The data set can be described thus: Effective dose (ED50) was determined in sc Met (pentylenetetrazole) seizure threshold test. Type of data set: functional. In short, it runs like this: (§2)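 ADD Program screen in mice. Doses of 30, 100, 300 and 600 mg/kg were given, four animals per dose, with tests at 30 min and at 4 h. sc Met endpoint: no threshold seizure (single clonic spasm of 5 s) after an sc convulsant dose 99 of pentylenetetrazol. Rotorod assessed acute neurotoxicity. ED50/TD50 were estimated graphically; Litchfield-Wilcoxon 95% confidence limits were added for selected cases.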

Data set [3] deals with Mus musculus. The data set can be described thus: Evaluated for seizure threshold test at a dose 300 mg/kg &MMT is the maximal metrazole threshold to tonic flexion. The format is functional. In short, it runs like this: as §1
A short description of data set [4]: Compound was determined in rotarod test and expressed as TD50. Type of data set: ADME, organism-based. Particulars: mouse, in vivo. In short, it runs like this: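 ADD Program screen in mice. Doses of 30, 100, 300 and 600 mg/kg were given, four animals per dose, with tests at 30 min and at 4 h. sc Met endpoint: no threshold seizure (single clonic spasm of 5 s) after an sc convulsant dose 99 of pentylenetetrazol. Rotorod assessed acute neurotoxicity.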
Background: In the rotarod test animals must keep their balance on a rotating rod.

Data set [5] deals with Mus musculus. Description: Evaluated for seizure threshold test at a dose 100 mg/kg & MST is the metrazole seizure threshold to persistent clonus; I = inactive. The format is functional, organism-based. Set-up: dose 100 mg/kg. Summed up: (§3)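 At 0.5 h (some at 1 or 4 h), 0.5% pentylenetetrazol in 0.9% NaCl with 0.001% heparin was infused into the tail vein at 6.31 μL/s. Time to 3 s persistent clonus (MST) or tonic flexion (MMT) was converted to mg/kg, reported as % change vs controls, Student's t test.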

In data set [6] the test system is Mus musculus. Description: Evaluated for seizure threshold test at a dose 100 mg/kg & MMT is the maximal metrazole threshold to tonic flexion; I = inactive. The format is functional, organism-based. More on the design: dose 100 mg/kg. In short, it runs like this:
as §3

The subject of data set [7] is Mus musculus. Description: Evaluated for seizure threshold test at a dose 300 mg/kg & MST is the metrazole seizure threshold to persistent clonus. Type of data set: functional. In short, it runs like this:
as §3

The nature of data set [8]: Compound was evaluated for median lethal dose. The format is ADME, organism-based. Particulars: mouse, in vivo.
The subject of data set [9] is Mus musculus. The data set can be described thus: Evaluated for seizure threshold test at a dose 300 mg/kg & MMT is the maximal metrazole threshold to tonic flexion; I - inactive. Type of data set: functional, organism-based. More on the design: dose 300 mg/kg. In short, it runs like this:
as §3

The target of data set [10] is GABA-A receptor; anion channel (Mus musculus) (UniProt Q8BHJ7+P26048+Q8QZW7+P50571+Q9R0Y8+P22723+A2AMW3+P62812+Q9JLF1+P26049+P22933+Q9D6F4+P63080+P27681+P16305). Description: Inhibition of binding to GABA-A central benzodiazepine receptor (inactive). Type of data set: protein-complex assay.
The subject of data set [11] is Mus musculus. The data set can be described thus: Evaluated for seizure threshold test at a dose 600 mg/kg &MST is the metrazole seizure threshold to persistent clonus. Type of data set: functional. Summed up: as §3
Data set [12] has as its system Mus musculus. Description: Evaluated for seizure threshold test at a dose 600 mg/kg &MMT is the maximal metrazole threshold to tonic flexion. The format is functional. In short, it runs like this: as §1
In data set [13] the test system is GABA-A receptor; anion channel. The data set can be described thus: Inhibition of binding to GABA-A central benzodiazepine receptor (Inactive). The format is protein-complex assay, Mus musculus.
The subject of data set [14] is Mus musculus. The data set can be described thus: Evaluated for seizure threshold test at a dose 30 mg/kg &MMT is the maximal metrazole threshold to tonic flexion. The format is functional. Summed up:
as §3

Data set [15] has as its system Mus musculus. The data set can be described thus: Evaluated for seizure threshold test at a dose 30 mg/kg &MST is the metrazole seizure threshold to persistent clonus; I = Inactive. Type of data set: functional, organism-based. More on the design: dose 30 mg/kg. Summed up:
as §1

Data set [16] has as its system Mus musculus. Description: Effective dose (ED50) was determined in sc Met (pentylenetetrazole) seizure threshold test; I = Inactive at all doses including 600 mg/kg. Type of data set: functional, organism-based. More on the design: dose 600 mg/kg. Summed up:
as §2

Data set [17] relates to Mus musculus. Description: Evaluated for seizure threshold test at a dose 300 mg/kg &MST is the metrazole seizure threshold to persistent clonus. The format is functional. Summed up: as §3
Data set [18] deals with Mus musculus. The data set can be described thus: Evaluated for seizure threshold test at a dose 300 mg/kg &MMT is the maximal metrazole threshold to tonic flexion; I = Inactive. Type of data set: functional, organism-based. More on the design: dose 300 mg/kg. Summed up:
as §3

Data set [19] concerns Mus musculus. The data set can be described thus: Evaluated for seizure threshold test at a dose 30 mg/kg & MMT is the maximal metrazole threshold to tonic flexion; I = Inactive. The format is functional, organism-based. More on the design: dose 30 mg/kg. Summed up:
as §1

In data set [20] the test system is Mus musculus. Description: Evaluated for seizure threshold test at a dose 30 mg/kg & MST is the metrazole seizure threshold to persistent clonus. The format is functional. In short, it runs like this: as §3
In data set [21] the test system is Mus musculus. The data set can be described thus: Evaluated for seizure threshold test at a dose 25 mg/kg &MMT is the maximal metrazole threshold to tonic flexion; I = Inactive. The format is functional, organism-based. More on the design: dose 25 mg/kg. In short, it runs like this: as §1
The species entered for data set [22] is Mus musculus. The data set can be described thus: Compound was determined in rotarod test and expressed as TD50; I = Inactive. Type of data set: ADME, organism-based. Particulars: in vivo. Summed up:
as §2

Data set [23] has as its system Mus musculus. The data set can be described thus: Evaluated for seizure threshold test at a dose 25 mg/kg &MST is the metrazole seizure threshold to persistent clonus; I = Inactive. The format is functional, organism-based. More on the design: dose 25 mg/kg. In short, it runs like this:
as §1

The test system of data set [24] is Mus musculus. Description: Effective dose (ED50) was determined in sc Met (pentylenetetrazole) seizure threshold test; I = Inactive. The format is functional, organism-based. In short, it runs like this: as §2
The subject of data set [25] is Mus musculus. Description: Evaluated for seizure threshold test at a dose 75 mg/kg &MST is the metrazole seizure threshold to persistent clonus; I = Inactive. More on the design: dose 75 mg/kg. The format is functional, organism-based. In short, it runs like this: as §1
Data set [26] relates to Mus musculus. The data set can be described thus: Evaluated for seizure threshold test at a dose 75 mg/kg &MMT is the maximal metrazole threshold to tonic flexion. The format is functional. Summed up: as §1

For `CC(=O)c1cc(-c2ccccc2)c(-c2ccccc2)c(C#N)c1N`, in data set [1], the Change result was “inactive”. In data set [2], this compound had an ED50 of 260 mg/kg. Further, the Change in data set [3] is on record as 20%. For the same compound, the TD50 in data set [4] is more than 600 mg/kg.
For `Cc1cc2c(c(C#N)c1C)NC(=O)CN=C2c1ccccc1`, the Change result in [5], in [6], in [9] and in data set [10] was “inactive” throughout. In data set [2], the 50% effect level (ED50) was put at a dose of 370 mg/kg. In data set [7], the Change is reported as 44%. Also, in data set [4], the TD50 is more than 1000 mg/kg. In data set [8] (read-out: LD), the LD50 was more than 2 mg/kg.
Take `Cc1cc(C(=O)C2CC2)c(N)c(C#N)c1C`: the Change came to 23% in [11] and 37% in data set [12]. In addition, in data set [2], the 50% effective dose (ED50) turned out to be 600 mg/kg. This compound came in with a TD50 in data set [4] of more than 600 mg/kg.
Turning to `Cc1cc2c(C)ncnc2c(C#N)c1C`, in [13], the IC50 result is on record as “Not Active”. Besides, the Change in data set [14] is -24%. In addition, the Change entry in [15] was “inactive”. Besides, the ED50 result in data set [16] was “inactive”. The TD50 in data set [4] was 45 mg/kg. In [8], this compound registered an LD50 of 150 mg/kg.
On to `Cc1cc2c(c(C#N)c1C)NC(=O)CN=C2C1CC1`, for which, in data set [13], the IC50 result is given as “Not Active”. In addition, the Change in data set [17] was found to be 300%. Further, in [16], the ED50 entry is “inactive”. In data set [4], this compound had a TD50 of 600 mg/kg. For the same compound, in [18], the Change entry was “inactive”.
Take `CC1=NCC(=O)Nc2c1cc(C)c(C)c2C#N`: the results for the Change result in data set [19] and in data set [20] were “Not significant” and 30%, respectively. For the same compound, in [16], the ED50 result was “inactive”. In data set [4], the TD50 was found to be 70 mg/kg. For the same compound, the LD50 in [8] came out at 150 mg/kg.
For `Cc1cc(C(=O)c2ccccc2)c(O)c(C#N)c1C`, the Change result in data set [21] and in data set [23] was “Not significant” each time. Also, the TD50 result in [22] was “Not Active”. The ED50 entry in data set [24] was “inactive”.
Consider `Cc1cc2c(C)nc(O)nc2c(C#N)c1C`, for which the Change entry in [21] and in data set [23] was “Not significant” in each case. Besides, the TD50 result in data set [22] was “Not Active”. Moreover, the ED50 result in data set [24] is “inactive”.
For the compound `Cc1cc(C(=O)c2ccccc2)c(N)c(C#N)c1C`, the Change result in [21] and in data set [23] was “Not significant” each time. Moreover, the TD50 entry in [22] was “Not Active”. Further, in [24], the ED50 result is “inactive”.
Take `Cc1cc2c(c(C#N)c1C)NC(=O)NC2C` (stereo unspecified): the Change result in data set [25] was “Not significant”; in [26], -16%. Besides, in [16], the ED50 entry was “inactive”. The compound also registered a TD50 in data set [4] of 300 mg/kg.
As for `Cc1cc2c(-c3ccccc3)ncnc2c(C#N)c1C`, the Change result in data set [21] and in data set [23] was “Not significant” each time. Further, in [22], the TD50 result is listed as “Not Active”. Besides, the ED50 result in data set [24] was “inactive”.
For `Cc1cc2c(-c3ccccc3F)ncnc2c(C#N)c1C`, the Change result in data set [21] and in [23] was “Not significant” each time. The TD50 result in [22] is on record as “Not Active”. Besides, the ED50 result in data set [24] is “inactive”.
